Laboratory results reported in PMC10644204 (Pharmacology Research & Perspectives, 2023).
Where “and” joins values, the source holds several entries; their conditions need not be identical. Identical values can stand only once. Entries after “also recorded” stand apart in the source; their conditions may differ. Like-named read-outs stand apart in the source and are kept apart here.

How the values were obtained:
Type in all cases: in vivo, human
[1] = Plasma pharmacokinetics, part 1 sentinel cohort
Method in brief: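 Part 1: healthy participants (n = 8) randomised 3:1 to test compound 500 mg or placebo orally once daily for 7 days, given with a moderate-fat meal (~600 cal, 30% fat) 30 min before dosing. Plasma sampled within 40 min predose on Days 1, 5, 6 and 7, and on Day 7 at 0.5–48 h postdose. Validated UHPLC-MS/MS, range 3.00–1000 ng mL−1.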

[2] = Plasma pharmacokinetics, part 2 main QTc study; conditions: for Cτ, geometric mean (%CVb): moderate-fat meal, Day 7, n = 40
Method in brief: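 Moderate-fat meal 30 min before each dose. Plasma sampled predose on Days 1, 5, 6 and 7, and on Day 7 at 0.5–24 h postdose. Test compound assayed by validated UHPLC-MS/MS (3.00–1000 ng mL−1).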

[3] = tested on: healthy participants
[4] = tested on: healthy participants; assay: Concentration-QTc analysis
Method in brief: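 Part 2: 12-lead ECGs extracted from continuous Holter recordings at baseline (Day −1; −45, −30, −15 min predose Day 1) and on Day 7 predose and 0.5–24 h postdose. ECGs taken before PK blood draws. QTcF by Fridericia. Mixed-effects model of ΔQTcF on plasma test compound concentration, with centred baseline QTcF, treatment and time fixed, and per-participant random slope and intercept.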

[5] = tested on: healthy participants; assay: Safety assessments
Method in brief: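 Part 2 healthy participants confined from Day −2 of period 1 to Day 9 of period 4. […] AEs monitored throughout, recording duration, severity, causality and outcome, alongside safety ECGs, laboratory tests, physical examination and vital signs.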

[6] = GSK'254 500 mg QD, 24 h post-dose
[7] = part 2, GSK'254 100 mg (N = 40)

AUC ([1]; human, plasma, oral, 500 mg): 68800 ng·h/mL
Cmax ([1]; human, plasma, oral, 500 mg): 4440 ng/mL
Cτ, geometric mean (%CVb) ([1]; part 1, GSK'254 500 mg QD 7 days, moderate-fat meal, Day 7, n = 6): 2080 ng mL^−1 and 2080 (32.4) ng mL^−1
Observations of ΔQTcF >30 ms ([3]; GSK'254 100 mg QD): no participants
Outliers in HR changes (HR >100 bpm with a >25% increase in ΔHR) ([3]; GSK'254 100 mg QD): one participant at one time point
LS mean ΔΔHR, lowest across time points ([3]; GSK'254 100 mg QD, 0.5 h post-dose, Day 7): −0.2 (−2.17–1.67) bpm
LS mean ΔΔHR, highest across time points ([3]; GSK'254 100 mg QD, 24 h post-dose, Day 7): 2.6 (0.70–4.53) bpm
ΔΔQTcF, LS mean (90% CI) ([3]; GSK'254 100 mg QD, Day 7, 0.5 h): 1.0 (−1.60, 3.59) ms
ΔΔQTcF, LS mean (90% CI) ([3]; GSK'254 100 mg QD, Day 7, 1 h): 0.6 (−2.06, 3.33) ms
ΔΔQTcF, LS mean (90% CI) ([3]; GSK'254 100 mg QD, Day 7, 2 h): 1.7 (−1.27, 4.73) ms
ΔΔQTcF, LS mean (90% CI) ([3]; GSK'254 100 mg QD, Day 7, 3 h): 1.5 (−1.45, 4.51) ms
ΔΔQTcF, LS mean (90% CI) ([3]; GSK'254 100 mg QD, Day 7, 4 h): 1.0 (−1.59, 3.54) ms
ΔΔQTcF, LS mean (90% CI) ([3]; GSK'254 100 mg QD, Day 7, 4.5 h): 1.0 (−1.73, 3.82) ms
ΔΔQTcF, LS mean (90% CI) ([3]; GSK'254 100 mg QD, Day 7, 5 h): 0.2 (−2.44, 2.80) ms
ΔΔQTcF, LS mean (90% CI) ([3]; GSK'254 100 mg QD, Day 7, 6 h): 1.7 (−1.58, 4.97) ms
ΔΔQTcF, LS mean (90% CI) ([3]; GSK'254 100 mg QD, Day 7, 8 h): −0.8 (−3.54, 1.90) ms
ΔΔQTcF, LS mean (90% CI) ([3]; GSK'254 100 mg QD, Day 7, 10 h): 0.2 (−2.30, 2.65) ms
ΔΔQTcF, LS mean (90% CI) ([3]; GSK'254 100 mg QD, Day 7, 12 h): 0.5 (−2.43, 3.35) ms
ΔΔQTcF, LS mean (90% CI) ([3]; GSK'254 100 mg QD, Day 7, 24 h): 0.1 (−2.66, 2.76) ms
ΔΔQTcF, LS mean (90% CI) ([3]; GSK'254 100 mg QD, Day 7, […]): 1.4 (−1.30, 4.13) ms
ΔΔQTcF, LS mean (90% CI) ([3]; GSK'254 100 mg QD, Day 7, pre-dose): 1.4 (−0.88, 3.77) ms
Maximum LS mean ΔΔQTcF ([3]; GSK'254 100 mg QD, at 2 and 6 h post-dose on Day 7): 1.7 ms
Upper bound of the 90% CI of LS mean ΔΔQTcF ([3]; GSK'254 100 mg QD, through 24 h post-dose on Day 7): < 10 ms
Observations of ΔQTcF >30 ms ([3]; GSK'254 500 mg QD): two participants (three time points)
Outliers in HR changes (HR >100 bpm with a >25% increase in ΔHR) ([3]; GSK'254 500 mg QD): one participant at one time point
Largest LS mean ΔΔHR ([3]; GSK'254 500 mg QD, 10 h post-dose on Day 7): 5.1 bpm
LS mean placebo-corrected change from baseline in PR, lowest across post-dose time points [3, 6]: −1.8 (−4.00–0.36) ms
LS mean placebo-corrected change from baseline in QRS, maximum value [3, 6]: 1.4 ms
ΔΔQTcF, LS mean (90% CI) ([3]; GSK'254 500 mg QD, Day 7, 0.5 h): 7.2 (4.59, 9.83) ms
ΔΔQTcF, LS mean (90% CI) ([3]; GSK'254 500 mg QD, Day 7, 1 h): 4.1 (1.34, 6.79) ms
ΔΔQTcF, LS mean (90% CI) ([3]; GSK'254 500 mg QD, Day 7, 2 h): 6.5 (3.46, 9.55) ms
ΔΔQTcF, LS mean (90% CI) ([3]; GSK'254 500 mg QD, Day 7, 3 h): 8.1 (5.06, 11.09) ms
ΔΔQTcF, LS mean (90% CI) ([3]; GSK'254 500 mg QD, Day 7, 4 h): 8.6 (6.03, 11.22) ms
ΔΔQTcF, LS mean (90% CI) ([3]; GSK'254 500 mg QD, Day 7, 4.5 h): 10.6 (7.75, 13.38) ms
ΔΔQTcF, LS mean (90% CI) ([3]; GSK'254 500 mg QD, Day 7, 5 h): 9.6 (6.92, 12.24) ms
ΔΔQTcF, LS mean (90% CI) ([3]; GSK'254 500 mg QD, Day 7, 6 h): 8.6 (5.27, 11.89) ms
ΔΔQTcF, LS mean (90% CI) ([3]; GSK'254 500 mg QD, Day 7, 8 h): 8.1 (5.34, 10.85) ms
ΔΔQTcF, LS mean (90% CI) ([3]; GSK'254 500 mg QD, Day 7, 10 h): 8.6 (6.14, 11.15) ms
ΔΔQTcF, LS mean (90% CI) ([3]; GSK'254 500 mg QD, Day 7, 12 h): 6.0 (3.07, 8.89) ms
ΔΔQTcF, LS mean (90% CI) ([3]; GSK'254 500 mg QD, Day 7, 24 h): 7.7 (4.94, 10.45) ms
ΔΔQTcF, LS mean (90% CI) ([3]; GSK'254 500 mg QD, Day 7, […]): 9.2 (6.44, 11.93) ms
ΔΔQTcF, LS mean (90% CI) ([3]; GSK'254 500 mg QD, Day 7, pre-dose): 7.1 (4.74, 9.46) ms
LS mean placebo-corrected change from baseline in PR, highest across post-dose time points ([3]; GSK'254 500 mg QD, […] post-dose): 3.2 (0.86–5.57) ms
Maximum LS mean ΔΔQTcF ([3]; GSK'254 500 mg QD, at 4.5 h post-dose on Day 7): 10.6 ms and 10.6 (7.75–13.38) ms
Compound: C=C(C)[C@@H]1CC[C@]2(NCCN3CCS(=O)(=O)CC3)CC[C@]3(C)[C@H](CC[C@@H]4[C@@]5(C)CC=C(C6=CC[C@@](CF)(C(=O)O)CC6)C(C)(C)[C@@H]5CC[C@]43C)[C@@H]12 [GSK'254]
AUC ([2]; human, plasma, oral, 100 mg): 13800 ng·h/mL
AUC ([2]; human, plasma, oral, 500 mg): 67500 ng·h/mL
Cmax ([2]; human, plasma, oral, 500 mg): 4260 ng/mL
Cτ, geometric mean (%CVb) ([2]; part 2, GSK'254 100 mg QD 7 days): 460 ng mL^−1 and 460 (40.3) ng mL^−1
Cτ, geometric mean (%CVb) ([2]; part 2, GSK'254 500 mg QD 7 days): 2140 ng mL^−1 and 2140 (46.6) ng mL^−1
Geometric mean steady-state exposure values with GSK'254 500 mg relative to GSK'254 100 mg ([2]; part 2, QD 7 days): ~ 5 fold
Clinically relevant effects on cardiac parameters (QTc prolongation, HR, cardiac conduction) ([3]; GSK'254 100 mg QD): No clinically relevant effects on cardiac parameters; also recorded: No clinically relevant effects on QTc prolongation, HR, or cardiac conduction
Reports of QTcF >450 to ≤480 ms ([3]; GSK'254 100 mg QD): one participant (one time point)
Reports of QTcF >450 to ≤480 ms ([3]; GSK'254 500 mg QD): one participant (one time point)
Clinically relevant effects on heart rate or cardiac conduction (PR and QRS intervals) ([3]; both GSK'254 doses (100 and 500 mg QD)): Neither GSK'254 dose had clinically relevant effects on heart rate or cardiac conduction; also recorded: neither GSK'254 dose had a clinically relevant effect on cardiac conduction (PR and QRS intervals) or HR
Treatment effect-specific intercept of the concentration-QTc model ([4]; Day 7): 0.61 ms
Model-predicted ΔΔQTcF at geometric mean GSK'254 Cmax ([4]; GSK'254 100 mg): 2.72 ms
Model-predicted ΔΔQTcF at geometric mean GSK'254 Cmax ([4]; GSK'254 500 mg): 11.49 ms
Estimated population slope of the concentration-QTc model ([4]; ΔΔQTcF vs GSK'254 plasma concentration, Day 7): 0.0025 ms per ng mL^−1
Tolerability ([5]; both GSK'254 doses, short-term administration, all AEs mild in intensity): generally well tolerated
AE: Abdominal pain [5, 7]: 0 n (%)
AE: Acne [5, 7]: 2 (5) n (%)
AE: Diarrhea [5, 7]: 0 n (%)
